How the values were obtained:
EKVX = assay: Growth inhibition of human EKVX cells assessed as cell growth at 10 uM after 48 hrs by sulforhodamine B assay; assay type: functional; conditions: read-out: Activity
How it was run: (§1)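 NCI 60-cell-line panel screen (nine cancer types). Compounds added at single concentration 10^-5 M, cultures incubated 48 h; growth inhibition percentages reported.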

SK-MEL-2 = assay: Growth inhibition of human SK-MEL-2 cells assessed as cell growth at 10 uM after 48 hrs by sulforhodamine B assay; assay type: functional; conditions: SK-MEL-2, 48 h, read-out: Activity; how it was run: as §1
SN12C = assay: Growth inhibition of human SN12C cells assessed as cell growth at 10 uM after 48 hrs by sulforhodamine B assay; assay type: functional; conditions: read-out: Activity
How it was run: (§2)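 NCI 60-cell-line panel from nine tumour types (leukaemia, lung, colon, CNS, melanoma, ovarian, renal, prostate, breast). Each compound was added at one single concentration, and cultures were incubated for 48 h. Results are reported as percent growth inhibition.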

SF-295 = assay: Growth inhibition of human SF295 cells assessed as cell growth at 10 uM after 48 hrs by sulforhodamine B assay; assay type: functional; conditions: SF-295, 48 h, read-out: Activity; how it was run: as §1
K562 = assay: Growth inhibition of human K562 cells assessed as cell growth at 10 uM after 48 hrs by sulforhodamine B assay; assay type: functional; conditions: K562, 48 h, read-out: Activity; how it was run: as §1
Malme-3M = assay: Growth inhibition of human MALME-3M cells assessed as cell growth at 10 uM after 48 hrs by sulforhodamine B assay; assay type: functional; conditions: read-out: Activity; how it was run: as §1
U-251 = assay: Growth inhibition of human U251 cells assessed as cell growth at 10 uM after 48 hrs by sulforhodamine B assay; assay type: functional; conditions: U-251, 48 h, read-out: Activity; how it was run: as §2
T47D = assay: Growth inhibition of human T47D cells assessed as cell growth at 10 uM after 48 hrs by sulforhodamine B assay; assay type: functional; conditions: read-out: Activity; how it was run: as §2
NCI/ADR-RES = assay: Growth inhibition of human NCI-ADR-RES cells assessed as cell growth at 10 uM after 48 hrs by sulforhodamine B assay; assay type: functional; conditions: read-out: Activity; how it was run: as §1
NCI-H322M = assay: Growth inhibition of human NCI-H322M cells assessed as cell growth at 10 uM after 48 hrs by sulforhodamine B assay; assay type: functional; conditions: read-out: Activity; how it was run: as §1
UACC-62 = assay: Growth inhibition of human UACC62 cells assessed as cell growth at 10 uM after 48 hrs by sulforhodamine B assay; assay type: functional; conditions: UACC-62, 48 h, read-out: Activity; how it was run: as §2
SNB-19 = assay: Growth inhibition of human SNB19 cells assessed as cell growth at 10 uM after 48 hrs by sulforhodamine B assay; assay type: functional; conditions: SNB-19, 48 h, read-out: Activity; how it was run: as §2
SK-MEL-28 = assay: Growth inhibition of human SK-MEL-28 cells assessed as cell growth at 10 uM after 48 hrs by sulforhodamine B assay; assay type: functional; conditions: SK-MEL-28, 48 h, read-out: Activity; how it was run: as §1
SK-MEL-5 = assay: Growth inhibition of human SK-MEL-5 cells assessed as cell growth at 10 uM after 48 hrs by sulforhodamine B assay; assay type: functional; conditions: SK-MEL-5, 48 h, read-out: Activity; how it was run: as §1
KM12 = assay: Growth inhibition of human KM12 cells assessed as cell growth at 10 uM after 48 hrs by sulforhodamine B assay; assay type: functional; conditions: KM12, 48 h, read-out: Activity; how it was run: as §1
HCT-15 = assay: Growth inhibition of human HCT15 cells assessed as cell growth at 10 uM after 48 hrs by sulforhodamine B assay; assay type: functional; conditions: HCT-15, 48 h, read-out: Activity; how it was run: as §1
SK-OV-3 = assay: Growth inhibition of human SKOV3 cells assessed as cell growth at 10 uM after 48 hrs by sulforhodamine B assay; assay type: functional; conditions: SK-OV-3, 48 h, read-out: Activity; how it was run: as §1
PC-3 = assay: Growth inhibition of human PC3 cells assessed as cell growth at 10 uM after 48 hrs by sulforhodamine B assay; assay type: functional; conditions: PC-3, 48 h, read-out: Activity; how it was run: as §1
786-0 = assay: Growth inhibition of human 786-0 cells assessed as cell growth at 10 uM after 48 hrs by sulforhodamine B assay; assay type: functional; conditions: 786-0, 48 h, read-out: Activity; how it was run: as §1
UACC-257 = assay: Growth inhibition of human UACC257 cells assessed as cell growth at 10 uM after 48 hrs by sulforhodamine B assay; assay type: functional; conditions: UACC-257, 48 h, read-out: Activity; how it was run: as §2
OVCAR-5 = assay: Growth inhibition of human OVCAR5 cells assessed as cell growth at 10 uM after 48 hrs by sulforhodamine B assay; assay type: functional; conditions: OVCAR-5, 48 h, read-out: Activity; how it was run: as §1
TK-10 = assay: Growth inhibition of human TK10 cells assessed as cell growth at 10 uM after 48 hrs by sulforhodamine B assay; assay type: functional; conditions: TK-10, 48 h, read-out: Activity; how it was run: as §2
A549 = assay: Growth inhibition of human A549/ATCC cells assessed as cell growth at 10 uM after 48 hrs by sulforhodamine B assay; assay type: functional; conditions: A549, 48 h, read-out: Activity; how it was run: as §1
UO-31 = assay: Growth inhibition of human UO31 cells assessed as cell growth at 10 uM after 48 hrs by sulforhodamine B assay; assay type: functional; conditions: UO-31, 48 h, read-out: Activity; how it was run: as §2
A498 = assay: Growth inhibition of human A498 cells assessed as cell growth at 10 uM after 48 hrs by sulforhodamine B assay; assay type: functional; conditions: A498, 48 h, read-out: Activity; how it was run: as §1
CAKI-1 = assay: Growth inhibition of human CAKI-1 cells assessed as cell growth at 10 uM after 48 hrs by sulforhodamine B assay; assay type: functional; conditions: CAKI-1, 48 h, read-out: Activity; how it was run: as §1
HCC 2998 = assay: Growth inhibition of human HCC2998 cells assessed as cell growth at 10 uM after 48 hrs by sulforhodamine B assay; assay type: functional; conditions: HCC 2998, 48 h, read-out: Activity; how it was run: as §1
OVCAR-3 = assay: Growth inhibition of human OVCAR3 cells assessed as cell growth at 10 uM after 48 hrs by sulforhodamine B assay; assay type: functional; conditions: OVCAR-3, 48 h, read-out: Activity; how it was run: as §1
SF-539 = assay: Growth inhibition of human SF539 cells assessed as cell growth at 10 uM after 48 hrs by sulforhodamine B assay; assay type: functional; conditions: SF-539, 48 h, read-out: Activity; how it was run: as §1
SNB-75 = assay: Growth inhibition of human SNB75 cells assessed as cell growth at 10 uM after 48 hrs by sulforhodamine B assay; assay type: functional; conditions: SNB-75, 48 h, read-out: Activity; how it was run: as §2
NCI-H460 = assay: Growth inhibition of human NCI-H460 cells assessed as cell growth at 10 uM after 48 hrs by sulforhodamine B assay; assay type: functional; conditions: NCI-H460, 48 h, read-out: Activity; how it was run: as §1
[1] = Inhibition of beta tubulin polymerisation in human HepG2 cells incubated for 2 hrs using TMB substrate by ELISA; assay type: cell-based; conditions: HepG2, 2 h
HepG2 = assay: Inhibition of beta tubulin polymerisation in human HepG2 cells incubated for 2 hrs using TMB substrate by ELISA relative to untreated control; assay type: cell-based; set-up: concentration or dose not given beside the values; conditions: dose or concentration not given here

SMILES	growth at 10 µM (EKVX)	growth at 10 µM (SK-MEL-2)	growth at 10 µM (SF-295)	growth at 10 µM (Malme-3M)	growth at 10 µM (U-251)	growth at 10 µM (T47D)	growth at 10 µM (NCI/ADR-RES)	growth at 10 µM (NCI-H322M)	growth at 10 µM (SNB-19)	growth at 10 µM (KM12)	growth at 10 µM (HCT-15)	growth at 10 µM (SK-OV-3)	growth at 10 µM (PC-3)	growth at 10 µM (786-0)	growth at 10 µM (OVCAR-5)	growth at 10 µM (TK-10)	growth at 10 µM (A549)	growth at 10 µM (UO-31)	growth at 10 µM (A498)	growth at 10 µM (OVCAR-3)	also measured
CCOc1ccc(-n2nc(C(=O)Nc3ccc(F)c(F)c3F)nc2-c2cc(OC)c(OC)c(OC)c2)cc1	78.5%	84.1%	93%	86.9%	98.2%	65.7%	88.6%	69.5%	88.3%	96%	64.3%	85%	71.6%	79.6%	81.5%	101%	85.7%	51.5%	88.7%	91.6%	growth at 10 µM (SN12C): 86.5%; growth at 10 µM (K562): 90.7%; growth at 10 µM (UACC-62): 89.7%; growth at 10 µM (SK-MEL-28): 86.7%; growth at 10 µM (SK-MEL-5): 87%; growth at 10 µM (UACC-257): 101%; growth at 10 µM (CAKI-1): 60.5%; growth at 10 µM (HCC 2998): 94.6%; growth at 10 µM (SF-539): 87.9%; growth at 10 µM (SNB-75): 68.3%; growth at 10 µM (NCI-H460): 104%
CCOc1ccc(-n2nc(C(=O)Nc3ccccc3OC)nc2-c2cc(OC)c(OC)c(OC)c2)cc1	76.3%	81.9%	84.8%	99.8%	94%	50.2%	85.3%	77.4%	88.5%	96.2%	80.8%	88.8%	65.5%	79.1%	82.4%	89.2%	77.3%	59.6%	83.8%	95.6%	growth at 10 µM (SN12C): 83.1%; growth at 10 µM (K562): 79.6%; growth at 10 µM (UACC-62): 85.2%; growth at 10 µM (SK-MEL-28): 78.3%; growth at 10 µM (SK-MEL-5): 73.8%; growth at 10 µM (UACC-257): 97.9%; growth at 10 µM (CAKI-1): 66.7%; growth at 10 µM (HCC 2998): 99.7%; growth at 10 µM (SF-539): 85.7%; growth at 10 µM (SNB-75): 66.6%; growth at 10 µM (NCI-H460): 83.4%
COc1cccc(-n2nc(C(=O)NCc3ccccc3C)nc2-c2cc(OC)c(OC)c(OC)c2)c1	73.3%	78.1%	76.1%	94.7%	85%	56.4%	63.1%	87.5%	83.2%	82%	74.3%	87.7%	83.2%	76%	111%	73.2%	69.2%	35.9%	95.9%	81%	growth at 10 µM (SN12C): 91.7%; growth at 10 µM (K562): 90.8%; growth at 10 µM (UACC-62): 72.5%; growth at 10 µM (SK-MEL-28): 107%; growth at 10 µM (SK-MEL-5): 86.8%; growth at 10 µM (HCC 2998): 96%; growth at 10 µM (SF-539): 87.7%; growth at 10 µM (SNB-75): 31.7%; growth at 10 µM (NCI-H460): 96.4%
CCOc1ccc(-n2nc(C(=O)Nc3cccc(OC)c3)nc2-c2cc(OC)c(OC)c(OC)c2)cc1	77.7%	86.9%	68.5%	91.7%	78.5%	58.5%	77.5%	79.8%	83.9%	71.2%	74.3%	96.5%	59%	84.8%	95.5%	93.6%	68.2%	50.9%	78.8%	78.7%	IC50 [1]: 36.8 µM; growth at 10 µM (UACC-257): 94.7%; growth at 10 µM (CAKI-1): 72.5%; inhibition (HepG2): 49.6%; growth at 10 µM (SF-539): 90.2%; growth at 10 µM (SNB-75): 68.1%; growth at 10 µM (NCI-H460): 79.3%
COc1cccc(-n2nc(C(=O)NCc3ccccc3OC)nc2-c2cc(OC)c(OC)c(OC)c2)c1	91.1%	77.8%	95.1%	99.7%	97.1%	75.8%	77.4%	94.3%	100%	95.6%	96.8%	96.7%	104%	94%	113%	81%	92.8%	59.1%	104%	101%	growth at 10 µM (SN12C): 94.8%; growth at 10 µM (K562): 122%; growth at 10 µM (UACC-62): 97.4%; growth at 10 µM (SK-MEL-28): 115%; growth at 10 µM (SK-MEL-5): 107%; growth at 10 µM (HCC 2998): 92.1%; growth at 10 µM (SF-539): 96.5%; growth at 10 µM (SNB-75): 63%; growth at 10 µM (NCI-H460): 111%
CCOc1ccc(-n2nc(C(=O)NCc3cccc(OC)c3)nc2-c2cc(OC)c(OC)c(OC)c2)cc1	89.1%	90%	90.3%	97.7%	94.2%	69.8%	82.5%	81.6%	90.1%	96.4%	90%	85.8%	78.4%	90.2%	120%	87.8%	73.2%	44.3%	98.1%	93.5%	growth at 10 µM (SN12C): 96.5%; growth at 10 µM (K562): 88.5%; growth at 10 µM (UACC-62): 82.9%; growth at 10 µM (SK-MEL-28): 109%; growth at 10 µM (SK-MEL-5): 92.2%; growth at 10 µM (HCC 2998): 102%; growth at 10 µM (SF-539): 88.9%; growth at 10 µM (SNB-75): 53.2%; growth at 10 µM (NCI-H460): 102%
